Results: PubChem BioAssay AID652250 (Vanderbilt Specialized Chemistry Center, 2013)
Activity calls are given as the source filed them.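 The calls were made as follows: active = compounds leaving under half of the peptide-driven platelet calcium rise; inactive = the rest.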

Target: Proteinase-activated receptor 4 (Homo sapiens) (UniProt Q96RI0)
Assay: PAR4 antagonists in human platelets, cell-based, single concentration, washed platelets, Fluo4 calcium (AID 652250)
Settings: PAR4-AP calcium Fluo4 fluorescence
Procedure, shortened: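 Material – Fluo4-AM-loaded washed human platelets · Also added – PAR4-activating peptide (PAR4-AP) agonist at 80 µM · Signal – fluorescence at 480/540 nm, 1 s intervals · Read-out – peak minus basal RFU as % of per-donor DMSO control · Benchmarks – PAR4-AP-stimulated DMSO control (100%) · Replicates – triplicate wells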

Sequence of Proteinase-activated receptor 4 (Homo sapiens) (Q96RI0 whole entry, looked up): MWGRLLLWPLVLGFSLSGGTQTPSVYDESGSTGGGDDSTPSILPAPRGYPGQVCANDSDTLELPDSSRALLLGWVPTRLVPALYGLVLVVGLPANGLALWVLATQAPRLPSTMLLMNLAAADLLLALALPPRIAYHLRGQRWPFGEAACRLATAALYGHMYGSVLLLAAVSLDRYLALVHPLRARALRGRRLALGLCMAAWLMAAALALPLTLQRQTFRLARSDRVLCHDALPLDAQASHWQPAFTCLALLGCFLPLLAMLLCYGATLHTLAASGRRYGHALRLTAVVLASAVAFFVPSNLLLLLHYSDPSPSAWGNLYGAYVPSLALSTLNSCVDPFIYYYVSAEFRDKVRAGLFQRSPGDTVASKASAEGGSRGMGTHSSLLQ

Row | SMILES | IC50 [µM]
1 | COc1ccc(-c2cn(Cc3ccccc3)c3ccccc23)cn1 | 5.4
2 | COc1ccc(-c2cn(Cc3ccccc3)c3ccccc23)cc1 | 10
3 | COc1ccc(-c2cn(Cc3cccc(Br)c3)c3ccccc23)cn1 | 5.27

Same assay, conditions: PAR4-AP calcium Fluo4 fluorescence, at 10 µM, hits give low values

Row | SMILES | % of max PAR4-AP calcium response
4 | Cc1ccc(-n2cc(-c3ccccc3)c3c(NC4CCCC4)ncnc32)cc1Cl | inactive
5 | O=C(Cn1cc(C(=S)N2CCOCC2)c2ccccc21)N1CCOCC1 | inactive
6 | CCn1c(C(=O)O)c(CC(=O)N(C)c2ccc(F)cc2)c2ccccc21 | inactive
7 | CCn1c(COC)c(-c2ccccc2)c2cc([N+](=O)[O-])ccc21 | inactive
8 | CNc1ccccc1-n1ccc(-c2ccccc2)n1 | inactive
9 | Cn1cnnc1SCC(=O)n1c2c(c3ccccc31)CCCC2 | inactive
10 | c1ccc(Cn2cc(-c3cncnc3)c3ccccc32)cc1 | inactive
11 | CCCOc1ccc(-c2cn(Cc3ccccc3)c3ccccc23)cc1 | inactive
12 | O=C(CSc1ncnc2c1c(-c1ccccc1)cn2-c1ccc(F)cc1)c1ccccc1 | inactive
13 | O=C(c1ccn(C(=O)c2cccc(Cl)c2)n1)N1CCOCC1 | inactive
14 | Cc1nn(-c2ccccc2)c2[nH]c(C(F)(F)F)cc(=O)c12 | inactive
15 | COc1ccc(-n2nc(C(=O)NCCC3=CCCCC3)c3c4ccccc4n(C)c3c2=O)cc1Cl | inactive
16 | O=C(c1cn(Cc2ccc(F)cc2)c2ccccc12)C(F)(F)F | inactive
17 | c1ccc(-c2cn(-c3ccccc3)c3ncnc(N4CCCC4)c23)cc1 | inactive
18 | COc1cccc(/C=N/NC(=O)c2ccn(Cc3ccc(Cl)cc3Cl)n2)c1OC | inactive
19 | N#Cc1ccc(-c2cn(Cc3ccccc3)c3ccccc23)cc1 | inactive
20 | Cc1nc(-c2cnn(-c3ccccc3)c2)c2cc(C)oc2n1 | inactive
21 | COc1ccc(-c2cn(Cc3ccccc3)c3ccccc23)c(OC)n1 | inactive
22 | CCN(CC)c1ncnc2c1c(-c1ccccc1)cn2-c1ccc(C)c(Cl)c1 | inactive
23 | Cc1cc(F)ncc1-c1cn(Cc2ccccc2)c2ccccc12 | inactive
24 | CN(C)CCNC(=O)Cc1cn(C)c2ccccc12 | inactive
25 | c1ccc(CN2CCN(c3ncnc4c3c(-c3ccccc3)cn4-c3ccccc3)CC2)cc1 | inactive
26 | Clc1ccc(-n2cc(-c3ccccc3)c3c(N4CCOCC4)ncnc32)cc1 | inactive

Row | SMILES | % of max PAR4-AP calcium response
27 | COc1ccc(OCCn2cc(C(=O)C(F)(F)F)c3ccccc32)cc1 | inactive
28 | CCSc1ncnc2c1c(-c1ccccc1)cn2-c1ccc(F)cc1 | inactive
29 | CCOc1ccc(NC(=O)Cn2cc(C(=O)C(F)(F)F)c3ccccc32)cc1 | inactive
30 | Cn1cc(-c2cn(Cc3ccccc3)c3ccccc23)cn1 | inactive
31 | COc1ccc(Br)cc1CNC(=O)CCCc1cn(C)c2ccccc12 | inactive
32 | Cc1cc(O)cc(O)c1C(=O)Cc1cnn(-c2ccccc2)c1 | inactive
33 | COc1ccc2c(c1)c(C(=O)CNc1nc(C)cs1)c(C)n2C | inactive
34 | Cc1ccc(OCCCn2cc(C(=O)C(F)(F)F)c3ccccc32)cc1 | inactive
35 | CN(C)c1ccc(/C=N/NC(=O)c2ccn(Cc3ccc(Cl)cc3)n2)cc1 | inactive
36 | CCc1nn(-c2ccccc2)c2nc(-c3ccccc3OC)c3cc(OC)c(OC)cc3c12 | inactive
37 | COc1ccc(Nc2ncnc3c2c(-c2ccccc2)cn3-c2ccc(Br)cc2)cc1OC | 38.7%
38 | Fc1ccc(OCCn2cc(C(=S)N3CCOCC3)c3ccccc32)cc1 | 38%
39 | COc1ccc(-n2cc(-c3ccccc3)c3c(=O)[nH]cnc32)cc1 | inactive
40 | COc1ccc2c(c1)c(C(=O)N1CCCC1)c(C)n2Cc1ccccc1 | inactive
41 | CCCCNC(=O)n1ccc(C(=O)Nc2ccc(C)cc2C)n1 | inactive
42 | OC(CNCc1ccccc1)Cn1c2c(c3ccccc31)CCCC2 (stereo not given) | inactive
43 | c1ccc(Cn2cc(CN3CCN(c4ccccc4)CC3)c3ccccc32)cc1 | inactive
44 | S=C(c1cn(CCCOc2ccccc2Cl)c2ccccc12)N1CCCC1 | inactive
45 | COc1cc(NC(=O)c2ccc3c(c2)c(C)c(C)n3C)cc(OC)c1 | inactive
46 | OCc1cn(Cc2ccccc2Cl)c2ccccc12 | inactive
47 | CSc1ncnc2c1c(-c1ccccc1)cn2-c1ccc(F)cc1 | inactive
48 | Fc1ccc(OCCn2cc(C(=S)N3CCCCC3)c3ccccc32)cc1 | inactive
49 | NC(=O)C1CCN(c2ncnc3c2c(-c2ccccc2)cn3-c2ccc(Cl)cc2)CC1 | inactive

Row | SMILES | % of max PAR4-AP calcium response
50 | Oc1ccccc1-c1nc2c3c(-c4ccccc4)c(-c4ccccc4)n(Cc4ccco4)c3ncn2n1 | inactive
51 | COc1ccccc1NS(=O)(=O)c1ccc(NC(=O)c2ccc3c(c2)c(C)c(C)n3C)cc1 | inactive
52 | O=C(c1cn(CCOc2ccc(Cl)cc2)c2ccc(Br)cc12)C(F)(F)F | inactive
53 | Clc1ccc(-n2cc(-c3ccccc3)c3c(NCc4cccs4)ncnc32)cc1 | inactive
54 | S=C(c1cn(CCOc2ccccc2)c2ccccc12)N1CCCC1 | inactive
55 | O=C(Cn1cc(CO)c2ccccc21)Nc1ccccc1 | inactive
56 | O=C(CCc1cn(Cc2ccccc2)c2ccccc12)NCCN1CCOCC1 | inactive
57 | CCN(CC)CC(O)Cn1c(C)c(-c2ccccc2)c2cc([N+](=O)[O-])ccc21 (stereo not given) | inactive
58 | CCn1ccc(C(=O)Nc2sc(C(=O)OC)c(C)c2C(=O)OC)n1 | inactive
59 | Cc1c(C)n(CC(O)CNCCCO)c2ccccc12 (stereo not given) | inactive
60 | Cc1ccc(-n2c(/C=C/c3cn(C)c4ccccc34)nc3ccccc3c2=O)cc1 | inactive
61 | O=c1c2ccccc2nc(/C=C/c2cn(Cc3ccccc3)c3ccccc23)n1CCCO | inactive
62 | COc1ccc(-n2cc(-c3ccccc3)c3c(NCCO)ncnc32)cc1 | inactive
63 | CC(=O)n1cc(-c2ccncc2)c2ccccc21 | inactive
64 | Fc1cccc(Cn2cc(C(=S)N3CCCCC3)c3ccccc32)c1 | inactive
65 | NS(=O)(=O)c1ccc(CCNc2ncnc3c2c(-c2ccccc2)cn3-c2cccc(Cl)c2)cc1 | inactive
66 | Cc1cc(OCCn2cc(C(=S)N3CCOCC3)c3ccccc32)ccc1Cl | inactive
67 | COc1ccc2c(c1)c(C(=O)CNc1nc(C)c(C)s1)c(C)n2C | inactive
68 | OCCc1c(-c2ccccc2)n(Cc2ccccc2)c2ccccc12 | inactive
69 | Fc1ccc(CNc2ncnc3c2c(-c2ccccc2)cn3-c2ccc(Br)cc2)cc1 | inactive
70 | O=C(c1cn(CCOc2ccc3c(c2)OCO3)c2ccc(Br)cc12)C(F)(F)F | inactive
71 | COc1ccc(NCC(O)Cn2c(C)c(C)c3ccccc32)cc1 (stereo not given) | inactive
72 | CC(C)Nc1ncnc2c1c(-c1ccccc1)cn2-c1cccc(C(F)(F)F)c1 | inactive

Row | SMILES | % of max PAR4-AP calcium response
73 | FC(F)(F)c1cccc(-c2cn(Cc3ccccc3)c3ccccc23)c1 | inactive
74 | CC(C)Sc1ncnc2c1c(-c1ccccc1)cn2-c1cccc(F)c1 | inactive
75 | Cn1cc(CC(=O)NCc2cccs2)c2ccccc21 | inactive
76 | Cn1cc(CC(=O)NCC2COc3ccccc3O2)c2ccccc21 (stereo not given) | inactive
77 | Cn1cc(CCCC(=O)NCc2cccs2)c2ccccc21 | inactive
78 | CCCNc1ncnc2c1c(-c1ccccc1)cn2-c1ccccc1 | inactive
79 | Fc1ccc(-c2cn(Cc3ccccc3)c3ccccc23)c(F)n1 | inactive
80 | Cc1ccc(-n2cc(-c3ccccc3)c3c(NCC4CCCO4)ncnc32)cc1Cl (stereo not given) | inactive
81 | CC(C)COc1ccc(-c2cn(Cc3ccccc3)c3ccccc23)cc1 | inactive
82 | Cc1cc(C)nc(SCC(=O)n2c(C)c(C)c3ccccc32)n1 | inactive
83 | COc1ccccc1OCCn1cc(C(=S)N2CCCC2)c2ccccc21 | inactive
84 | Cc1cccc(NCC(O)Cn2c(C)c(C)c3ccccc32)c1C (stereo not given) | inactive
85 | COc1ccc(OC)c(CNC(=O)CCCc2cn(C)c3ccccc23)c1 | inactive
86 | O=C(c1ccccc1F)n1c2c(c3ccccc31)CCCC2 | inactive
87 | CC(C)Oc1ccc(-c2cn(Cc3ccccc3)c3ccccc23)cc1 | inactive
88 | O=C(Cn1cc(CO)c2ccccc21)Nc1ccc(Cl)cc1 | inactive
89 | CCOc1ccc(NCC(O)Cn2c(C)c(C)c3ccccc32)cc1 (stereo not given) | inactive
90 | CCn1ccc(C(=O)NC2CCCCC2)n1 | inactive
91 | Cc1c(CCO)c2ccccc2n1-c1ccccc1 | inactive
92 | O=C(Cn1cc(C(=O)C(F)(F)F)c2ccccc21)N1CCCC1 | inactive
93 | Fc1ccc(Cn2cc(C(=S)N3CCOCC3)c3ccccc32)cc1 | inactive
94 | Cn1cc(CC(=O)NCCCN2CCCC2=O)c2ccccc21 | inactive
95 | CC(=O)n1cc(C2C(=O)NN=C2C)c2ccccc21 (stereo not given) | inactive
